Laboratory results as given in ChEMBL document CHEMBL1140342, “Antitumor activity of C-methyl-beta-D-ribofuranosyladenine nucleoside ribonucleotide reductase inhibitors” (J Med Chem, 2005).
pIC50: −log10 of the molar value.

Columns and labels:
Assay type in all cases: functional, cell-based
K562 [1] = experiment: In vitro inhibitory activity against human leukemia K562IU cell line
Outline: (§1)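 Cells kept in 10% FBS medium, RPMI 1640 for K562/K562IU and MEM alpha for HT-29/MCF-7; adherent lines trypsinized to single-cell suspension. Log-phase cells seeded at about 50 000 cells/mL, acclimatized 24 h, then exposed to compound dilutions (up to 100 μM) in triplicate for 48 h at 37 °C, 5% CO2. MTS/PMS tetrazolium reduction 3 h, A490; IC50 = concentration giving 50% growth inhibition.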

K562 [2] = experiment: In vitro inhibitory activity against human myelogenous leukemia K562 cell line; outline: as §1
MCF7 = experiment: In vitro inhibitory activity against human breast carcinoma MCF-7 cell line; outline: as §1
HT-29 = experiment: In vitro inhibitory activity against human colon carcinoma HT-29 cell line; outline: as §1

pIC50 (K562 [1])	pIC50 (K562 [2])	pIC50 (MCF7)	pIC50 (HT-29)	Compound
< 4.00	4.14	< 4.00	< 4.00	C[C@]1(O)C(O)C(n2cnc3c(NC4CC4)ncnc32)O[C@@H]1CO (single isomer, unassigned)
4.42	4.74	4.76	4.63	C[C@]1(O)C(O)[C@H](n2cnc3c(N)ncnc32)O[C@@H]1CO (single isomer, unassigned)
< 4.00	< 4.00	< 4.00	< 4.00	CNc1ncnc2c1ncn2[C@@H]1O[C@H](CO)[C@@H](O)C1O (single isomer, unassigned)
< 4.00	< 4.00	< 4.00	< 4.00	C[C@]1(O)C(n2cnc3c(N)nc(Cl)nc32)O[C@H](CO)[C@H]1O (stereo partly drawn)
< 4.00	< 4.00	< 4.00	< 4.00	CNc1ncnc2c1ncn2C1O[C@H](CO)[C@@H](O)[C@@]1(C)O (stereo partly drawn)
< 4.00	4.80	< 4.00	< 4.00	C[C@@]1(O)[C@H](O)[C@@H](CO)O[C@H]1n1cnc2c(N)ncnc21

The remaining lines, values behind:

Compound	pIC50 (K562 [1])	pIC50 (K562 [2])	pIC50 (MCF7)	pIC50 (HT-29)
OC[C@H]1O[C@@H](n2cnc3c(NC4CC4)ncnc32)C(O)[C@@H]1O (single isomer, unassigned)	< 4.00	< 4.00	4.03	< 4.00
CNc1ncnc2c1ncn2C1O[C@H](CO)[C@@](C)(O)C1O (single isomer, unassigned)	4.03	4.36	4.17	4.13
Nc1nc(Cl)nc2c1ncn2[C@@H]1O[C@H](CO)[C@@H](O)C1O (single isomer, unassigned)	4.71	4.81	4.14	4.07
C[C@]1(O)C(O)C(n2cnc3c(N)nc(Cl)nc32)O[C@@H]1CO (single isomer, unassigned)	< 4.00	< 4.00	< 4.00	< 4.00
C[C@@]1(n2cnc3c(N)ncnc32)O[C@H](CO)[C@@H](O)C1O (single isomer, unassigned)	< 4.00	4.28	< 4.00	< 4.00
C[C@]1(O)C(n2cnc3c(NC4CC4)ncnc32)O[C@H](CO)[C@H]1O (stereo partly drawn)	< 4.00	< 4.00	< 4.00	< 4.00
